# Assay outcomes: PubChem BioAssay, The Scripps Research Institute Molecular Screening Center
# TAAR1 ag – human TAAR1 agonism | activation, % at 3 µM | Q96RJ0 | hit rate 0.99% among 360,000 | CHO RD-HGA16 TAAR1, Fluo-8 calcium fluorescence; vehicle wells 0%, saturating PEA agonist 100% | AID 624467;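 active means activation above the mean activation of all test compounds in the run plus 3 SD, cut at about 38% in these data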
#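 test system = CHO RD-HGA16 cells carrying human TAAR1 plus Gα16 | schedule = 17-24 h seeding, 75 min 37 °C dye, 30 min RT | compound dosing = 3 µM single concentration | control set = DMSO and PEA EC100 | replicates = n 1 | signal = Fluo-8 fluorescence, 5 s baseline then 140 s kinetic read | measure = percent activation vs PEA EC100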
# OXTR potentiator – potentiators of human oxytocin receptor | P30559 | activation, % at 3 µM | CHO-OTR cells, Fluo-8 calcium fluorescence, potentiator mode; 0% = oxytocin EC15, 100% = EC100 | AID 2445 | hit rate 0.061% among 320,000;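 active means activation above that plate's cutoff, the mean activation of tested compounds plus 3 SD, cut at about 6.6% in these data, passing the limit was not always enough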;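 further: 100% uses oxytocin at 75 nM as the full agonist control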
#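 test system = CHO-OTR cells, human receptor | compound = single-point 3.0 µM | schedule = 6 min compound pre-incubation at room temperature, 100 s kinetic read | signal = Fluo-8 no-wash calcium dye fluorescence, excitation 470-495 nm, emission 515-575 nm | repeats = single well per compound, singlicate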
# TAAR1 antag – human TAAR1 antagonism; Q96RJ0; CHO RD-HGA16 TAAR1, Fluo-8 calcium fluorescence, antagonist; inhibition, % at 3 µM; hit rate 1.5% among 360,000; AID 624466;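 active means inhibition above a per-plate cutoff, the mean inhibition of test compounds on that plate plus 3 SD, cut at about 49% in these data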;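 further: 0% = DMSO plus EC80 beta-PEA response and 100% = DMSO alone without agonist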
#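 System: CHO RD-HGA16 cells bearing hTAAR1. Reagent: EC80 β-phenethylamine stimulus. Schedule: seeding 17-24 h prior, 75-min 37 °C, 30-min RT dye loading. Signal: Fluo-8 intracellular calcium dye fluorescence, real-time kinetic reads. Read-out: % inhibition from peak post-agonist over basal fluorescence ratio. Benchmarks: vehicle wells and EC80 agonist wells. Replicates: n of 1.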
# V1aR counter – V1a receptor agonism, counter-screen for OXTR agonists | P37288 | CHO-V1R cells, Fluo-8 calcium fluorescence, agonist mode; 0% DMSO, 100% 3 nM vasopressin | activation, % at 3 µM | hit rate 0.25% among 320,000 | AID 2797;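 active means activation above the mean activation of all tested compounds plus 3 SD, per screening run, cut at about 20% in these data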;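 further: signal is peak over basal fluorescence ratio across a 100 second FLIPR read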
# Target sequence (P37288 whole entry, looked up): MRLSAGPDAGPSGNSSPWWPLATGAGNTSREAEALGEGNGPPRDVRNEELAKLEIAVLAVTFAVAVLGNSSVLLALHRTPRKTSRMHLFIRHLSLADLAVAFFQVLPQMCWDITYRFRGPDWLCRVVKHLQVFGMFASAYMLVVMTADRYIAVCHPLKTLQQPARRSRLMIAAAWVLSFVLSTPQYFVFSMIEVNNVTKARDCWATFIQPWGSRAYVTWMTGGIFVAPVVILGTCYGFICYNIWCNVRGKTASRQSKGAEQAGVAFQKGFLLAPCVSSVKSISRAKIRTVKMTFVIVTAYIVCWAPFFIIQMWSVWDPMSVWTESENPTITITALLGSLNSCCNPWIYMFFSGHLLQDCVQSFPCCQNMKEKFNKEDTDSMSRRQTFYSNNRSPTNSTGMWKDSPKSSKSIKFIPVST
# OXTR ag – human OXTR agonism. CHO-OTR cells, Fluo-8 calcium fluorescence; normalized: DMSO 0%, oxytocin 100%. activation, % at 3 µM. hit rate 0.32% among 320,000. AID 2435;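 active means activation above the mean of all tested compounds plus 3 SD, cutoff set per screening run, cut at about 20% in these data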;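 further: peak over basal fluorescence ratio from a 100 s FLIPR kinetic read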
# TAAR1 nonsel count – nonselective antagonist in TAAR1 antagonist counter-screen. shares compounds with TAAR1 antag. counterscreen cell line, calcium fluorescence, antagonist mode. inhibition, % at 3 µM. hit rate 77% among 2,400. AID 651780; in the data active means inhibition above about 22%;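 further: CHO-Ga16 host cells stimulated with ATP at an EC80 level; 0% = agonist EC80 plus vehicle and 100% = vehicle without agonist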
# TAAR1 ant conf – human TAAR1 antagonism, confirmed. shares compounds with TAAR1 antag. TAAR1-expressing cells, fluorescence antagonist read-out. inhibition, % at 3 µM. hit rate 40% among 2,400. AID 651785; in the data active means inhibition above about 49%;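 further: CHO-Ga16 host cells challenged with agonist PEA near its EC80; 0% = agonist at EC80 plus vehicle and 100% = vehicle with no agonist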
# Ga16 ag counter – nonselective Ga16 agonism, counter-screen; shares compounds with TAAR1 antag; Ga16-expressing cells, calcium fluorescence, agonist counterscreen; activation, % at 3 µM; hit rate 18% among 2,400; AID 651953; in the data active means activation above about 12%;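 further: 0% = vehicle wells and 100% = saturating stimulus response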
# TAAR1 ag counter – activates human TAAR1 in antagonist counter-screen. shares compounds with TAAR1 antag. hTAAR1 cell line, fluorescence activation, agonist mode. activation, % at 3 µM. hit rate 2% among 2,400; in the data active means activation above about 37%;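 further: CHO cells stably expressing TAAR1 with calcium dye readout; 0% = DMSO vehicle and 100% = full agonist response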
# * marks the source's active call; other numbers are inactive results; nt = not tested or not shown. Sampled rows, rich in hits. Any-hit rate of the full collection: about 2.3%.
SMILES,TAAR1 ag,OXTR potentiator,TAAR1 antag,V1aR counter,OXTR ag,TAAR1 nonsel count,TAAR1 ant conf,Ga16 ag counter,TAAR1 ag counter
Clc1cccc(CNc2ccn3nc(-c4ccc(OCCN5CCOCC5)cc4)cc3n2)c1,33,nt,69*,nt,nt,44*,71*,23*,23
Cc1cccc(C)c1NC(=O)c1ccc(-c2cc(F)ccc2F)o1,-2,nt,-3,nt,nt,nt,nt,nt,nt
CC(C)OCCCNC(=O)c1cc(-c2cccs2)nc2ccccc12,17,-4,57*,6,-1,31*,49,7,11
O=C(c1cc(C(=O)NCCc2ccccc2)c(=O)n(CCc2ccccc2)c1)c1cc(Cl)ccc1O,16,-10,65*,0,-1,38*,61*,6,3
CCCCCCCCCCCn1nnnc1N,0,nt,5,nt,nt,nt,nt,nt,nt
Cc1ccc(-c2cc(C(=O)Nc3c(C)n(C)n(-c4ccccc4)c3=O)c3ccccc3n2)cc1,10,0,49*,-1,-1,30*,40,6,3
COc1ccccc1-c1ccc(OCCCN2CCC(C(O)(c3ccccc3)c3ccccc3)CC2)cc1,32,nt,56*,nt,nt,42*,59*,15*,37
O=C(COc1cccc2cccnc12)N/N=C/c1cccn1-c1ccc(F)cc1,18,-13,53*,-3,-3,25*,48,7,4
CC(OC(=O)CN1C(=O)NC2(CCCC2)C1=O)c1ccc(F)cc1 (configuration not stated),1,-4,2,1,0,nt,nt,nt,nt
CNc1cccc(-c2ccccc2CO)n1,1,nt,7,nt,nt,nt,nt,nt,nt
C=CCNC(=O)c1cccc2c1C(=O)c1ccc(N3CCCC3)cc1S2(=O)=O,16,-2,12,8,7,nt,nt,nt,nt
Cc1nc2ccc3nc(NC(=O)C4COc5ccccc5O4)sc3c2s1 (configuration not stated),1,-5,61*,1,0,29*,30,2,1
COc1ccc(C2=NS(=O)(=O)N(C)C(C(=O)N(C)Cc3ccccc3)=C2)cc1OC,7,-17,52*,6,7,23*,34,8,6
C=CCCCCCCCCC(=O)NN,-1,-2,-15,1,-1,nt,nt,nt,nt
Cc1ccccc1N(CC(=O)Nc1ccccc1C(=O)NCc1ccco1)S(=O)(=O)c1ccccc1,10,-18,69*,0,-1,31*,47,7,3
COc1cc(C)ccc1NC(=O)Cc1csc(NC(=O)Nc2ccccc2OC)n1,11,-13,66*,0,2,34*,53*,9,10
Brc1ccc(CSc2ccc3nnc(-c4ccccn4)n3n2)cc1,5,-7,39,0,0,nt,nt,nt,nt
O=C(c1ccco1)N1CCN(C(c2ccccc2Cl)c2nnnn2Cc2ccco2)CC1 (configuration not stated),18,-8,62*,0,5,35*,55*,10,9
CCNC(=O)N1CCN(c2ccc(N3CCN(Cc4ccccc4)[C@@H](C)C3)c(C)c2)[C@@H](C)C1,3,nt,-26,nt,nt,nt,nt,nt,nt
Cn1cncc1C#Cc1c(-c2ccc(S(C)(=O)=O)cc2)sc2ccccc12,11,-9,61*,4,9,32*,35,6,1
CC(/C=C1\SC(=Nc2cccnc2)NC1=O)=C\c1ccccc1,5,-8,62*,0,0,29*,56*,7,7
CC(NC(=O)CN1CCCC1)c1ccccc1 (configuration not stated),3,-4,0,0,-1,nt,nt,nt,nt
Cc1cccc(-n2cc(-c3ccccc3)c3c(N4CCOCC4)ncnc32)c1,4,-28,60*,-1,-2,27*,45,5,6
COc1cc2oc3ccc(C#Cc4ccccn4)cc3c(=O)c2cc1OC,10,-6,5,1,0,nt,nt,nt,nt
COc1ccc(CNC(=O)C(c2cccs2)N(Cc2ccco2)C(=O)Cc2cccs2)cc1 (configuration not stated),18,-8,67*,5,2,30*,47,9,8
SMILES,TAAR1 ag,OXTR potentiator,TAAR1 antag,V1aR counter,OXTR ag,TAAR1 nonsel count,TAAR1 ant conf,Ga16 ag counter,TAAR1 ag counter
Cc1cc(C(=O)N/N=C/c2cc(Br)ccc2OC(=O)c2ccccc2Cl)n[nH]1,3,-3,34,1,0,nt,nt,nt,nt
COc1cc(/C=C(\C#N)c2nc3ccccc3[nH]2)ccc1Oc1ccc([N+](=O)[O-])cn1,20,-5,84*,4,4,50*,65*,11,9
O=C(O)c1cc2nc(-c3cccs3)cc(C(F)(F)F)n2n1,7,-10,0,0,1,nt,nt,nt,nt
CCC(CC)N1CCN(Cc2nc3ccc([N+](=O)[O-])cc3c(=O)n2-c2ccccc2F)CC1,1,-10,-15,0,0,nt,nt,nt,nt
O=C(NCc1ccc(F)cc1)Nc1nnc([C@H]2C[C@H](O)[C@@H](CO)O2)s1,1,nt,-22,nt,nt,nt,nt,nt,nt
COc1cc(N=c2c([N+](=O)[O-])nn(-c3ccc4c(c3)OCCO4)n2O)cc(OC)c1,2,-1,-18,0,-2,nt,nt,nt,nt
Cc1ccc(OCC(O)CNCc2ccccc2)cc1C (configuration not stated),6,-11,-28,2,4,nt,nt,nt,nt
C[C@@H]1C=CCCO[C@]12C(=O)N(CC1CC1)c1cccc(Br)c12,3,nt,-6,nt,nt,nt,nt,nt,nt
COCC(=O)Nc1ccc2c(c1)[C@@H]1C[C@H](CC(=O)NCc3cccc(F)c3)O[C@@H](CO)[C@@H]1O2,1,nt,4,nt,nt,nt,nt,nt,nt
c1ccc(CCNc2nc(-c3ccncc3)nc3ccccc23)cc1,2,-9,67*,-1,-3,27*,41,8,4
Cn1cc(C(=O)NCCN2CCN(c3cccc(Cl)c3)CC2)c2c3ccccc3n(C)c2c1=O,25,-9,56*,1,1,29*,43,6,6
COc1ccc(-n2nc(C(=O)NCC(=O)Nc3cccc(Cl)c3)c3ccccc3c2=O)cc1OC,20,-11,55*,1,0,25*,48,10,11
